SKN-1 block: inhibitors of C. elegans SKN-1; actives 0.49% (n = 360,000); inhibition, % at 21.8 µM; C. elegans VP596 Pgst-4::GFP/RFP ratio, acrylamide-induced, 24 h; AID 624304;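 active = interference check ratio from 0.5 to 1.5 plus GFP to RFP signal ratio inhibition reaching or exceeding a fixed threshold, cut at about 30% in these data, passing the limit was not always enough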
p-CIP stab down: compounds decreasing mouse p/CIP protein stability; F442A p/CIP-EGFP cells, EGFP fluorescence, 16 h; decrease of EGFP signal, % at 10 µM; actives 0.01% (n = 290,000); AID 1984;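 active = EGFP signal decrease of at least 30% at 10 µM or well 3 SD below plate mean, unless failing retest; inactive = the rest, including hits failing retest or dose response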
MT1-MMP act inh: blocks activation of human MT1-MMP. P50281. actives 0.061% (n = 360,000). GFP/RFP ratio change, % at 20 µM. HT1080 RFP-PRO-GFP cells, GFP/RFP ratio fluorescence, overnight; percent of plate control window, DMSO zero;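 active = GFP/RFP ratio change of at least 30% with cell ATP level not reduced by more than half and red fluorescence within 50% of control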
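Material – HT1080 RFP-PRO-GFP cells · Control set – DMSO wells and RFP-L50D-GFP cells · Incubation – overnight cell settling, then overnight compound exposure, 37 °C, 5% CO2 · Compound dosing – single-point 20 µM compound, 1% DMSO · Read-out – GFP/RFP fluorescence ratio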
MsrA act: bovine methionine sulfoxide reductase A activation; purified bovine MsrA, absorbance read-out; activation, % at 10.6 µM; actives 0.3% (n = 360,000); AID 602163; in the data active = activation above about 7.5%;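 also: 0% = vehicle and 100% = reference activator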
MsrA inh: inhibits bovine methionine sulfoxide reductase A. purified bovine MsrA, absorbance read-out. inhibition, % at 15.5 µM. actives 0.75% (n = 360,000). AID 651718; in the data active = inhibition above about 4.5%;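 also: 0% = vehicle wells with enzyme and 100% = reference inhibitor wells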
MsrA activ conf: confirmation of bovine methionine sulfoxide reductase A activators; shares compounds with MsrA act; purified bovine MsrA, absorbance read-out; activation, % at 10.6 µM; actives 12% (n = 1,000); in the data active = activation above about 4%;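 also: enzyme coupled to thioredoxin and thioredoxin reductase with NADPH; 0% = vehicle wells and 100% = reference activator wells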
Active calls of the source: *; . = no result given. Most compounds without a hit are left out; they make up all but 1.6% or so of the library.

SMILES | SKN-1 block | p-CIP stab down | MT1-MMP act inh | MsrA act | MsrA inh | MsrA activ conf
OC(c1ccc(F)c(F)c1)c1nc(-c2ccc3ccccc3c2)cs1 (stereo not drawn) | 20 | . | 10 | 9.2* | -1 | 1
CCNC(=O)C1(C)CCCN(Cc2noc(-c3c(C)noc3C)n2)C1 (stereo not drawn) | 15 | . | 5 | 9.2* | 0 | 0
O=C(N/N=C/c1ccc([N+](=O)[O-])s1)c1ccccc1 | 2 | 10 | -8 | 6 | 2 | .
O=C(CSc1ncnc2c1oc1ccccc12)Nc1cccc(Cl)c1 | 6 | 13 | 2 | 0 | 0 | .
Cc1cc2ccccc2n1CCNC(=O)C1CCCC1 | 38* | -4 | 56 | -10 | 1 | .
O=C(CSc1ncnc2c1oc1ccccc12)Nc1ccccc1F | 8 | -1 | 2 | -2 | -1 | .
N#Cc1ccccc1OCCCN1CCC(C(O)(c2ccccc2)c2ccccc2)CC1 | 4 | . | 5 | 8.3* | -1 | -2
O=C(CSc1nnc(Cc2ccccc2)o1)NCCN1C(=O)CSC1=O | -18 | -4 | -2 | 19* | -1 | -1
CC[C@H]1C(=O)[C@@H](Cc2ccccc2)[C@@H]2CCN3C(=O)CCC[C@H]1[C@H]23 | 2 | . | 1 | 17* | 1 | -1
Cc1cc(N2CCCC2)ccc1/C=C1\NC(=S)N(C)C1=O | 43* | -221 | -93 | -2 | 1 | .
NC(=O)c1ncn([C@@H]2O[C@H](C(=O)N[C@H](Cc3ccccc3)C(=O)N3CCN(CC(=O)Nc4ccccn4)CC3)[C@@H](O)[C@H]2O)n1 | . | . | . | . | 0 | .
O=C1C[C@@H]2CCN3C(=O)CCC[C@@H]([C@H]23)[C@H]1Cc1ccccc1 | -1 | . | 5 | -2 | -1 | .
COc1ccc(OCC(O)CNC(C)c2ccccc2)cc1 (stereo not drawn) | -6 | -11 | 1 | -8 | 1 | .
COc1ccc(S(=O)(=O)N2CCOCC2)cc1NC(=O)COC(=O)c1ccc([N+](=O)[O-])s1 | 8 | . | -6 | 20* | . | 11*
O=C(/C=C/c1ccccc1)C1=C(O)C(=O)N(CCO)C1c1cccc([N+](=O)[O-])c1 (stereo not drawn) | -4 | -4 | 2 | 9.9* | 2 | -1
CCCCC(CC)CO (stereo not drawn) | -10 | . | 2 | 4 | -1 | .
COc1cc(NC(=O)CSCC(=O)N(C)C2CCCCC2)cc(OC)c1 | 7 | . | -2 | -1 | 1 | .
Cc1cc(OCC(=O)Nc2nnc(C3CC3)s2)ccc1C(C)C | -4 | . | -1 | 11* | -1 | -2
CCN(CC)c1ccc(/C=N/Nc2nc3ccccc3[nH]2)cc1 | -4 | -24 | 8 | -4 | 2 | .
Cc1c(NC(=O)C(C)N2C(=O)C3CCCCC3C2=O)c(=O)n(-c2ccccc2)n1C (stereo not drawn) | -7 | 5 | -2 | 10* | 0 | -2
CNC(=O)Nc1ccc2snnc2c1 | -5 | -2 | -2 | -2 | 1 | .
Cc1ccc(CN2CC=CCS2(=O)=O)cc1 | . | . | . | . | 0 | .
CC1(C)CC(=O)c2sc(N3CCCCC3)nc2C1 | 0 | 0 | 0 | -8 | 4 | .
O=C1C(Cl)=C(NCc2cccnc2)C(=O)c2ccccc21 | 27 | -6 | -4 | 12* | 0 | 6.1*
CCc1ccc(NC(=O)CSc2nnc(COc3ccc4c(c3)CCCC4)o2)cc1 | -19 | -10 | -3 | 11* | 0 | -2
SMILES | SKN-1 block | p-CIP stab down | MT1-MMP act inh | MsrA act | MsrA inh | MsrA activ conf
CCN(CC)c1ccc(/C=C2/C(=O)N(c3ccc([N+](=O)[O-])cc3)N=C2N2CCOCC2)cc1 | . | 1 | . | . | . | .
COC(=O)c1cc2c(c3c4cc(F)ccc4n(S(=O)(=O)c4ccccc4)c13)C(=O)N(Cc1ccco1)C2 | . | . | . | . | 1 | .
O=C(NCCc1ccccc1)c1c(F)cccc1F | -2 | -4 | 2 | 11* | 0 | 0
CCCCOC(=O)Nc1ccccc1C(=O)N1CCCC1 | 1 | -4 | 14 | 15* | 1 | 0
Cc1c(Cl)cnc(NC(=O)COC(=O)c2ccc([N+](=O)[O-])s2)c1Cl | 8 | -3 | -9 | 0 | 1 | .
Cc1cccc(C)c1NC(=O)COC(=O)C1CC1 | -5 | . | -4 | 9.7* | 0 | -1
Cc1cc(NS(=O)(=O)c2ccc(NC(=O)CCCC(=O)O)cc2)nc(C)n1 | 1 | -7 | -2 | 8.2* | 0 | 0
COc1ccccc1NC(=O)c1ccccc1Nc1ccccc1 | 20 | 3 | 3 | 10* | 0 | -1
Cc1csc(NC(=O)/C=C/c2ccc3c(c2)OCO3)n1 | 5 | -4 | 1 | -9 | 4.6* | .
CCCCOCC1CN(CCCC)S(=O)(=O)c2c(cccc2N2CCCCC2)O1 (stereo not drawn) | . | . | . | . | 1 | .
O=C(O)C1CCN(S(=O)(=O)Cc2ccccc2)CC1 | -3 | 3 | -4 | -1 | 0 | .
CCCCCC#CCN1CCN(C23CC4CC(CC(C4)C2)C3)CC1 | -4 | . | -1 | 8.8* | . | 3
COC(=O)CNC(=O)COC(=O)/C=C/c1ccc2ccccc2n1 | 4 | -12 | -3 | 8.7* | 2 | -3
COC(=O)[C@]12C[C@H](CC(=O)NCCCCc3ccccc3)C(=O)N(CCC3=CCCCC3)C1=C[C@H](C(C)(C)C)O[C@@H]2C | . | . | . | . | 0 | .
CC(=O)Nc1ccc(S(=O)(=O)Nc2nc3ccccc3nc2N2CCCC2)cc1 | 24 | -14 | 0 | -3 | 1 | .
Cc1ccc(C(=O)Nc2ccccc2-c2ccccc2)o1 | -1 | -12 | 0 | -4 | -2 | .
CCOC(=O)Cn1c(=O)c2c(nc3n2CCCCN3c2ccc(OCC)cc2)n(C)c1=O | -1 | . | -2 | 8.0* | 2 | -1
Cc1ccc(-n2[nH]c(C)c(C=Nc3cc(C)ccn3)c2=O)cc1 | -1 | -10 | -1 | -2 | 2 | .
O=C(NCCc1ccccc1Cl)[C@@H]1CCCN1C(=O)[C@H](Cc1cccnc1)NC(=O)N1CCOCC1 | . | . | . | . | 2 | .
COc1ccccc1-[n+]1c(C)cc(/C=C2\Sc3ccccc3N2C)cc1C | 6 | -677 | -232 | 8.2* | -1 | -3
Brc1ccccc1C1Cc2nnccc2CN1 (stereo not drawn) | . | . | . | . | -1 | .
Cc1cccc(NC(=O)CN2C(=O)N/C(=C\c3ccccc3OCc3ccc(C(=O)O)cc3)C2=O)c1 | 5 | -20 | 1 | -7 | 3 | .
Cc1ccc(-n2sc3cc(F)ccc3c2=O)c(C)c1 | -3 | . | 20 | 14* | -1 | 3
Cn1nc(C(=O)OCC(=O)Nc2cc(Cl)ccc2C#N)c2ccccc2c1=O | 8 | . | -3 | 10* | 0 | -3
Clc1ccc(Cl)c(-c2nc(-c3ccncc3)no2)c1 | 16 | 4 | 0 | -2 | 0 | .
COc1ccc(Nc2nc3ccccc3nc2NS(=O)(=O)c2cccs2)cc1 | 15 | -15 | 2 | 2 | 0 | .

Screening results as filed in PubChem BioAssay.
